Diaph inh CS – counter-screen for diaphorase-based assays: diaphorase inhibitors and chemical oxidizers. diaphorase resazurin-to-resorufin fluorescence, NADH, 16 min; bacterial (C. kluyveri) enzyme, not human. inhibition, % at 20 µM. 190,000 tested, 0.69% active;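 active = primary screen inhibition at 20 µM above a set limit, cut at about 50% in these data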;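 note: plate controls were DMSO with full reaction for no effect and wells lacking NADH for full effect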
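material = Clostridium kluyveri diaphorase enzyme | amount = 0.14 U/mL diaphorase, enzyme working solution | schedule = incubation 16 min, room temperature | detection = fluorescence of resorufin formed from resazurin, Ex 544/Em 590 nm | benchmarks = positive control minus NADH, DMSO neutral control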
FLuc stim CS – firefly luciferase counter-screen for stimulation assays; P08659; ATPlite luciferase biochemical, luminescence, 10 min; 0 = ATP-free wells, 1 = DMSO control; activation factor at 10 µM; 200,000 tested, under 10 active; AID 1027;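 active = luciferase activation factor, scaled between plate controls, of at least 2 with compound at 10 µM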
Target sequence (P08659 whole entry, looked up): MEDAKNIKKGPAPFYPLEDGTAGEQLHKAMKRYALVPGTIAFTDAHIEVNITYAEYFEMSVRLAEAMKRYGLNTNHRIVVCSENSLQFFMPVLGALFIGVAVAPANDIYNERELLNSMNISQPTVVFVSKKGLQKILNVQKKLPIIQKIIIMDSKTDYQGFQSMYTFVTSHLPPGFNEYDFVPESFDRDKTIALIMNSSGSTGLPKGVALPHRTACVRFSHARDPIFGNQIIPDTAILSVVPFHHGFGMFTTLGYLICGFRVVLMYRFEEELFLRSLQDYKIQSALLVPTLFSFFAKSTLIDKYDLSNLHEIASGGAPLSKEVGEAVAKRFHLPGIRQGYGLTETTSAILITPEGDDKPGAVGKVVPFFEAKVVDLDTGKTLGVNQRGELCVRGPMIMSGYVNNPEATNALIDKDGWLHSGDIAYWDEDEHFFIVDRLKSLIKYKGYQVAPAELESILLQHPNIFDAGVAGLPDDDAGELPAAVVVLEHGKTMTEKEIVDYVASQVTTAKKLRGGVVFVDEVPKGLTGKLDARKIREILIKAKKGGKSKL
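Assay system: Luciferase/luciferin detection reagent, cell-free biochemical luciferase assay / Read-out: luciferase activation / Benchmarks: No-ATP low control, compound-free enzyme-plus-ATP high control / Medium: PBS buffer for ATP / Detection: luminescence measurement of luciferase light output / Schedule: 10 min at ambient temperature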
G6PDH CS – counter-screen for G6PDH assay hits: L. mesenteroides G6PDH inhibition | Purified L. mesenteroides G6PDH, diaphorase/resazurin coupled fluorescence, 45 min | inhibition, % at 5 µM | 200,000 tested, 0.12% active; in the data active = inhibition above about 50%
Diaphorase act – counter-screen for diaphorase-based assays: diaphorase activators and chemical reducers; 190,000 tested, 0.005% active; activation factor at 20 µM; Diaphorase/resazurin coupled assay, resorufin fluorescence, 16 min; hits give high values; 1 = vehicle wells, 0 = NADH-free wells;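 active = diaphorase activity raised at least twofold by the compound at 20 µM; inactive = activation factor below 2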
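Assay system: bacterial diaphorase enzyme (C. kluyveri) / Input: enzyme 0.07 U/mL final / Medium: 50 mM HEPES pH 7.4 with 4.542 mM MgCl2, 0.005% Tween 20 / Doses: single compound dose of 20 µM, 1% DMSO final / Incubation: 16 min enzyme reaction, ambient temperature / Signal: fluorescence, excitation 544 nm and emission 590 nm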
FLuc inh counter – Photinus pyralis luciferase inhibition counter-screen; P08659; ATPLite firefly luciferase biochemical luminescence, 10 min; inhibition, % at 10 µM; 200,000 tested, 1.5% active; AID 1006;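 active = inhibition above about 50% when tested at 10 µM, limit read from the data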
* hit, by the source's call. An excerpt weighted towards active compounds, which were near 2.3% of everything screened.

SMILES	Diaph inh CS	FLuc stim CS	G6PDH CS	Diaphorase act	FLuc inh counter
Cc1nn(-c2ccccc2)c(C)c1NS(=O)(=O)c1ccccc1	21.7	1	-1.3	0.8	-2.4
CCc1ccc2oc(-c3cc(N)ccc3Cl)nc2c1	11.1	0.4	-0.9	0.9	56.5*
COc1cc([N+](=O)[O-])c(C(=O)N2CCOCC2)c([N+](=O)[O-])c1	17.0	1	-0.6	0.8	-4.8
O=C(NCCc1ccccc1)C(=O)NCc1ccncc1	-10.4	0.5	2.3	1.1	50.1*
Cc1ccc(CN2CCN(Cc3cnc(N4CCOCC4)s3)CC2CCO)cc1 (configuration not stated)	7.0	1.1	2.4	0.9	-7.4
Cc1cc(=O)oc2c(C(=O)/C=C\c3cccs3)c(O)ccc12	3.0	1	-11.7	1	3.8
O=C(Nc1ccc(NC(=O)c2ccco2)cc1)c1ccc2c(c1)OCO2	-3.7	1	7.8	1	2.3
N#CCC(=O)Nc1ccc(C(=O)NCc2ccccn2)cc1	-1.4	1.1	4.5	1	-9.8
Cc1nnc(NC(=O)c2ccccc2Oc2ccccc2)s1	-6.9	1.1	0.5	1.1	-5.3
Fc1ccccc1CSc1ccc(-c2ccco2)nn1	-0.2	0.2	1.1	1	78.4*
Cc1cc(O)c(/C=N/c2ccccn2)c(=O)o1	10.8	1	-0.4	0.9	-1.5
Cc1cc(C(=O)CSc2nncs2)c(C)n1-c1c(C)n(C)n(-c2ccccc2)c1=O	9.4	1	3.2	0.9	-0.7
O=C(NNC(=S)NC(=O)c1cccnc1)c1ccc(Cl)cc1	35.9	1	3.2	0.6	-3.6
COc1ccc(-c2nsc3c(N4CCCCC4)ncnc23)cc1	15.1	0.1	6.5	0.8	89.0*
Cc1nonc1OCCNC(=O)C12CC3CC(CC(C3)C1)C2	11.2	1.1	-2.4	0.9	-6.7
Cc1ccc(-c2nnc(Nc3ccccc3)o2)cc1	8.3	0.1	1.7	0.9	88.2*
Cc1ccc(CNC(=O)CS(=O)(=O)CC(=O)O)cc1	23.3	1.1	0.4	0.8	-6.6
O=C(Nc1ccc(F)cc1F)c1cc(-c2ccco2)on1	16.5	0.9	1.3	0.8	8.6
O=C(/C=C/c1ccco1)Nc1cccnc1	13.3	0.7	0.8	0.9	33.4
CCn1ccc(C(=O)Oc2ccc(Cl)cc2)n1	1.3	0.5	14.7	1	53.5*
O=C(Nc1ccc2c(c1)nc1n2CCSC1)c1ccco1	6.8	0.1	8.4	0.9	86.7*
COc1ccc(/C(C)=N\NC(=O)c2ccc3c(c2)OCO3)cc1OC	1.0	0.9	3.9	1	7.0
Cc1ccccc1-c1nc(-c2ccccn2)no1	7.5	0	-4.4	0.9	95.1*
C(=N\c1nc2ccccc2n1CCN1CCCCC1)/c1cccs1	13.6	1	5.6	0.9	-4.8
N#C/C(=C\c1cn(CCOc2ccccc2)c2ccccc12)C(=O)NCc1cccs1	14.9	1	-13.0	0.9	0.0
SMILES	Diaph inh CS	FLuc stim CS	G6PDH CS	Diaphorase act	FLuc inh counter
COc1cc(/C=N/Nc2nc3ccccc3[nH]c2=O)ccc1O	16.5	0.5	-4.7	0.8	50.0*
CCOC(=O)Cc1ccc(NC(=O)c2ccccc2Br)cc1	4.7	0.8	14.8	1	17.9
CCN(CC)c1ccc(/C=N/N2C(=O)c3ccccc3C2=O)cc1	22.1	0.6	-6.8	0.8	38.0
CCN(CC)CCCNC1=C(Cl)C(=O)c2ccccc2C1=O	22.2	1	53.6*	0.8	-2.5
C=CCOC(=O)c1sc(NC(=O)c2ccco2)nc1C	20.0	0.4	3.1	0.8	57.6*
Cc1cc(C(=O)CSc2nncn2C)c(C)n1-c1ccccc1	10.9	0.3	-4.4	0.9	68.6*
CCOc1ccc(C(=O)NCC(=O)OCC(=O)Nc2ccc(C)c(S(=O)(=O)N(C)C)c2)cc1	27.1	0.4	0.0	0.7	64.6*
C/C(=N/NC(=O)c1ccco1)c1cccc(NC(=O)c2ccc(C)s2)c1	5.1	0.3	-3.8	0.9	69.0*
CCC(C)C(=O)N1CCc2cc(-c3csc(N)n3)ccc21 (configuration not stated)	28.2	0.3	-0.6	0.7	67.2*
O=C(Nc1ccccc1C(=O)N/N=C/c1ccc(F)cc1)c1ccccc1Br	14.3	0.3	-0.1	0.9	74.0*
COn1c(-c2ccccc2)nc2ccc(Cl)cc21	14.1	0.8	-0.2	0.9	20.5
CCC(=O)OCCNc1cc(Sc2nc3ccccc3[nH]2)c2nonc2c1[N+](=O)[O-]	31.1	1	-22.8	0.7	1.0
O=C(Nc1cc2nn(-c3ccccc3)nc2cc1Cl)c1ccco1	9.6	0.9	-27.2	0.9	6.9
O=C(Nc1nc(-c2nc3ccccc3s2)cs1)C1CC1	17.7	0.5	-49.0	0.8	54.5*
O=C(Nc1ccccc1C(=O)N/N=C/c1ccncc1)c1ccccc1	6.8	0	6.1	0.9	96.5*
COc1ccc2nc(-n3c(O)c(C4=c5ccccc5=NC4=O)[nH]c3=S)sc2c1	52.0*	0.7	-14.6	0.5	25.6
CCOC(=O)c1sc(NC(=O)c2ccc(CC)s2)nc1C	5.9	0.9	-8.9	0.9	12.1
CCOC(=O)c1c(NC(=O)C2C3CCC(O3)C2C(=O)O)sc2c1CCC(CC)C2 (configuration not stated)	54.8*	1.1	8.0	0.5	-7.3
CCOC(=O)N1CCN(C2=Nc3cccc4cccc2c34)CC1	33.7	1	58.3*	0.7	4.0
O=C(N/N=C/c1ccc([N+](=O)[O-])cc1)c1[nH]ncc1Br	0.0	0.4	-0.8	1	59.6*
CNC(=O)c1cc(Nc2nnc(C)c3ccccc23)ccc1OC	9.9	1.1	6.0	0.9	-5.4
Cc1ccc(-n2c(C)cc(C(=O)COC(=O)c3ccc[nH]c3=O)c2C)cc1	10.7	0.2	1.2	0.9	81.2*
COc1cccc(-c2nnc(NC(=O)c3ccc4ncsc4c3)o2)c1	-7.3	1	7.8	1.1	4.9
CCNC(=S)NNC(=O)c1cc(-c2ccc(OCC)cc2)nc2ccccc12	17.8	0	9.8	0.8	98.2*
CCOc1ccc(NC(=O)CCC(=O)NNC(=O)c2ccco2)cc1	1.4	1	1.1	1	-2.9
Oc1c(Cl)cc(Cl)c2c1NCCC2	63.7*	1	-15.5	0.4	-3.4

Compound activity as filed in PubChem BioAssay.
